This note sets out measurements from ChEMBL document CHEMBL2040780, “Antiarrhythmic properties of phenylpiperazine derivatives of phenytoin with α₁-adrenoceptor affinities” (Bioorg Med Chem, 2012).

The structures appear in SMILES notation. The source made the active and inactive calls.

Series [1] concerns the target T1, Adrenergic receptor alpha-1 (Rattus norvegicus, UniProt P15823+P23944+P43140).
T1 sequence (P15823 whole entry): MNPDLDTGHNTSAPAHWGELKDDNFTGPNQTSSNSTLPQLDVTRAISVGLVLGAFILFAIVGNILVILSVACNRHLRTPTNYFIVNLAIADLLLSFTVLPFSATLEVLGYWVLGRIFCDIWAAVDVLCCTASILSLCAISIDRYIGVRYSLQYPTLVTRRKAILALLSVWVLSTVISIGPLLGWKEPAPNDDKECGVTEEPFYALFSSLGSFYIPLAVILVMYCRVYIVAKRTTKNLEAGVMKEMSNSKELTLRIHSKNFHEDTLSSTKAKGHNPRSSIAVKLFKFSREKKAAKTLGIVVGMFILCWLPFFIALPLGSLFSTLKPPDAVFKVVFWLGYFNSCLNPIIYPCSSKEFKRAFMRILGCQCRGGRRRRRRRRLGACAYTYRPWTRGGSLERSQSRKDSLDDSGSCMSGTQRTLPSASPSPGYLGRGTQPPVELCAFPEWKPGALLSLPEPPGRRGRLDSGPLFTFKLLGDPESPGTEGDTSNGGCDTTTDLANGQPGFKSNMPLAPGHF
T1 sequence (P23944 whole entry): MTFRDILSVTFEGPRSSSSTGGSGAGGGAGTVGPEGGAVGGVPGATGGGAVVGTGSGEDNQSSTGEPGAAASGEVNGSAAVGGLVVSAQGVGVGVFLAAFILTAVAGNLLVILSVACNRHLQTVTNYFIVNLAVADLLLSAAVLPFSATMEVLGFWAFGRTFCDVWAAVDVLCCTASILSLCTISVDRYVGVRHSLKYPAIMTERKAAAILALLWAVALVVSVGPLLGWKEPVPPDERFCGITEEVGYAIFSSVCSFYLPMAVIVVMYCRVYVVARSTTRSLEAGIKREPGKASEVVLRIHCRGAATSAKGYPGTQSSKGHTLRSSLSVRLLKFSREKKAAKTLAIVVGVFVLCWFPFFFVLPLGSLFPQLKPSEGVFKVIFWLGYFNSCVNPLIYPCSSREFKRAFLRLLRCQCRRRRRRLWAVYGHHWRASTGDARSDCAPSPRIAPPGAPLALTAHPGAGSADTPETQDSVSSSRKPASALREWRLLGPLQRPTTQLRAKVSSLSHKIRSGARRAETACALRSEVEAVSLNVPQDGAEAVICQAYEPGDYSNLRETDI
T1 sequence (P43140 whole entry): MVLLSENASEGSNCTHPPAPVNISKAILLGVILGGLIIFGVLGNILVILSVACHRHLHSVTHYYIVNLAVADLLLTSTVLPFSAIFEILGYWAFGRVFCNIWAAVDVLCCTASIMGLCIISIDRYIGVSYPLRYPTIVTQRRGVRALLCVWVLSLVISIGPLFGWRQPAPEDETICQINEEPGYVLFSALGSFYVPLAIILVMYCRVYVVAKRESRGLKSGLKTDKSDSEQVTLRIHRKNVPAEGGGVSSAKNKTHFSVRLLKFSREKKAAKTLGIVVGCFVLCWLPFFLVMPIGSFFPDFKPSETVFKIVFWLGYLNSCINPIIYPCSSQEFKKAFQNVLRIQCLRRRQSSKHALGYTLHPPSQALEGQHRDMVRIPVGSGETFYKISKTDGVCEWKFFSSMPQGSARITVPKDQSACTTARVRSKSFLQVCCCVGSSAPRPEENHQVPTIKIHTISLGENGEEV
Briefly: Displacement of [3H]prazosin from alpha1 adrenoceptor in rat cerebral cortex after 30 mins by microbeta scintillation counting. The class given is tissue-based. Summed up: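 Rat cerebral cortex homogenised in ice-cold 50 mM Tris-HCl (pH 7.6 at 25 °C), washed twice at 20000×g and resuspended at 10 mg wet weight/ml. Incubated with [3H]prazosin (19.5 Ci/mmol) and test compound for 30 min at 25 °C. Nonspecific binding defined with 10 µM phentolamine. GF/B filtration, scintillation counting, three-parameter logistic competition fit.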
On the technique in general: In a radioligand displacement assay an active substance lowers the binding of a labelled ligand.

Series [2] has as its system Rattus norvegicus. Briefly: Antiarrhythmic activity in Wistar rat assessed as effect on heart beat at 10 mg/kg, iv after 1 min. The class given is functional. Summed up: (§1)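 Male Wistar rats (180–250 g), anaesthetised with thiopental 60 mg/kg ip. Standard lead II ECG recorded at 50 mm/s just before dosing and at 1, 5 and 15 min after. Heart rate and P–Q, Q–T and QRS intervals were read. n=6 per group, mean ± SEM, one-way ANOVA.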

Series [3] deals with Rattus norvegicus. As to the kind of experiment: Antiarrhythmic activity in Wistar rat assessed as effect on heart beat at 10 mg/kg, iv after 5 mins. The class given is functional. Put shortly: as §1
The subject of series [4] is Rattus norvegicus. As to the kind of experiment: Antiarrhythmic activity in Wistar rat assessed as effect on heart beat at 10 mg/kg, iv after 15 mins. The class given is functional. Put shortly: as §1
For series [5], the system named is Rattus norvegicus. Briefly: Cardiotoxicity in Wistar rat assessed as effect on P-Q interval at 10 mg/kg, iv after 1 min. The class given is toxicity, organism-based. Also noted: dose 10 mg/kg, route intravenous. The following applies: in vivo. Summed up:
as §1

Series [6] concerns Rattus norvegicus. As to the kind of experiment: Cardiotoxicity in Wistar rat assessed as effect on P-Q interval at 10 mg/kg, iv after 5 mins. In kind it is toxicity, organism-based. More on the design: dose 10 mg/kg, route intravenous. Conditions: in vivo. Summed up:
as §1

The test system of series [7] is Rattus norvegicus. As to the kind of experiment: Cardiotoxicity in Wistar rat assessed as effect on P-Q interval at 10 mg/kg, iv after 15 mins. In kind it is toxicity, organism-based. Also noted: dose 10 mg/kg, route intravenous. Conditions: in vivo, 0.25 h. Put shortly:
as §1

The subject of series [8] is Rattus norvegicus. As to the kind of experiment: Cardiotoxicity in Wistar rat assessed as effect on Q-T interval at 10 mg/kg, iv after 1 min. In kind it is toxicity, organism-based. Also noted: dose 10 mg/kg, route intravenous. The following applies: in vivo. Put shortly:
as §1

Series [9] deals with Rattus norvegicus. Briefly: Cardiotoxicity in Wistar rat assessed as effect on Q-T interval at 10 mg/kg, iv after 5 mins. In kind it is toxicity, organism-based. Also noted: dose 10 mg/kg, route intravenous. The following applies: in vivo. Summed up:
as §1

The test system of series [10] is Rattus norvegicus. As to the kind of experiment: Cardiotoxicity in Wistar rat assessed as effect on Q-T interval at 10 mg/kg, iv after 15 mins. The class given is toxicity, organism-based. The following applies: in vivo, 0.25 h. More on the design: dose 10 mg/kg, route intravenous. Summed up:
as §1

The subject of series [11] is Rattus norvegicus. Briefly: Cardiotoxicity in Wistar rat assessed as effect on QRS interval at 10 mg/kg, iv after 1 min. Also noted: dose 10 mg/kg, route intravenous. The class given is toxicity, organism-based. Conditions: in vivo. Put shortly:
as §1

The test system of series [12] is Rattus norvegicus. Briefly: Cardiotoxicity in Wistar rat assessed as effect on QRS interval at 10 mg/kg, iv after 5 mins. Conditions: in vivo. The class given is toxicity, organism-based. More on the design: dose 10 mg/kg, route intravenous. Put shortly:
as §1

Series [13] deals with Rattus norvegicus. As to the kind of experiment: Cardiotoxicity in Wistar rat assessed as effect on QRS interval at 10 mg/kg, iv after 15 mins. The class given is toxicity, organism-based. Conditions: in vivo, 0.25 h. More on the design: dose 10 mg/kg, route intravenous. Summed up: as §1
Series [14] has as its system Rattus norvegicus. As to the kind of experiment: Antiarrhythmic activity in iv dosed Wistar rat assessed as protection against barium chloride-induced extrasystoles administered 15 mins prior to barium chloride-challenge. In kind it is functional, Heart. Summed up:
(§2)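 Szekeres model in male Wistar rats. Activity is gradual disappearance of arrhythmia with restored sinus rhythm; protection against disturbances and death scored. Groups of 6 animals.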

In series [15] the test system is Rattus norvegicus. Briefly: Antiarrhythmic activity in dosed Wistar rat assessed as protection against barium chloride-induced fibrillation administered 15 mins prior to barium chloride-challenge. The class given is functional, Heart. Put shortly: as §2
Series [16] deals with Rattus norvegicus. As to the kind of experiment: Antiarrhythmic activity in iv dosed barium chloride-induced Wistar rat arrhythmia model assessed as protection against mortality administered 15 mins prior to barium chloride-challenge. In kind it is functional. Conditions: Heart. Put shortly: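 Male Wistar rats (180–250 g), groups of 6. Activity criterion: gradual disappearance of arrhythmia and restoration of sinus rhythm; protection against heart disturbances and death scored.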

For series [17], the system named is Rattus norvegicus. As to the kind of experiment: Hypotensive activity in normotensive Wistar rat assessed as decrease in systolic blood pressure at 2.5 to 10 mg/kg, iv at 1 min. In kind it is organism-based, Artery. More on the design: dose 2.5-10 mg/kg, route intravenous. The following applies: in vivo. Put shortly: (§3)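 Right carotid artery cannulated with heparin-saline-filled tubing for blood pressure recording. After 5 min stabilisation, compound injected iv into the caudal vein (2.5–10 mg/kg, 1 ml/kg). Systolic and diastolic pressure followed for 60 min. n=6 per group, mean ± SEM, one-way ANOVA.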

Series [18] has as its system Rattus norvegicus. Briefly: Hypotensive activity in normotensive Wistar rat assessed as decrease in diastolic blood pressure at 2.5 to 10 mg/kg, iv at 1 min. The class given is organism-based, Artery. The following applies: in vivo. More on the design: dose 2.5-10 mg/kg, route intravenous. Summed up:
as §3

Series [19] relates to Rattus norvegicus. Briefly: Hypotensive activity in normotensive Wistar rat assessed as decrease in systolic blood pressure at 2.5 to 10 mg/kg, iv after 1 min measured up to 60 mins. More on the design: dose 2.5-10 mg/kg, route intravenous. The following applies: in vivo. The class given is organism-based, Artery. Summed up: as §3
Series [20] has as its system Rattus norvegicus. Briefly: Hypotensive activity in normotensive Wistar rat assessed as decrease in diastolic blood pressure at 2.5 to 10 mg/kg, iv after 1 min measured up to 60 mins. The class given is organism-based, Artery. Conditions: in vivo. More on the design: dose 2.5-10 mg/kg, route intravenous. Put shortly:
as §3

For the molecule `CN1C(=O)N(CC(O)CN2CCN(c3ccccc3Cl)CC2)C(c2ccccc2)(c2ccccc2)C1=O.Cl` (racemic), the inhibition constant (Ki) (usually a measure of affinity in units of concentration, obtained from inhibition or displacement) in series [1] was found to be 483 nM. Besides, the pKi (usually −log10 of the Ki, conventionally taken in molar units) in [1] was 6.32. In addition, the Activity in series [2] was found to be 279 min⁻¹; in series [3] it was 278 min⁻¹; in series [4] it was 303 min⁻¹; in [5], 60 ms; in series [6], 60 ms; in series [7] it was 60 ms. Moreover, the Activity in series [8] is reported as 83 ms; in series [9], 76 ms; in series [10], 72 ms; in [11], 17 ms; in [12], 16 ms; in [13] it was 16 ms. In addition, the Activity in series [14] and in series [15] was greater than 50% each time.

Turning to `C=CC(C(=O)OC)N1C(=O)N(CC(O)CN2CCN(c3ccccc3OC)CC2)C(c2ccccc2)(c2ccccc2)C1=O.Cl` (racemic), the Activity in series [2] came to 261 min⁻¹; in series [3] it was 294 min⁻¹; in [4], 291 min⁻¹; in [5] it was 56 ms; in series [6], 57 ms; in [7], 56 ms. For the same molecule, the Activity in [8] was found to be 82 ms; in [9], 78 ms; in [10] it was 71 ms; in [11], 25 ms; in [12], 23 ms; in series [13], 25 ms. The outcome in [14] (Heart), in [15] (Heart) and in series [16] was inactive.

Take `CN1C(=O)N(CC(O)CN2CCN(c3ccccc3)CC2)C(c2ccccc2)(c2ccccc2)C1=O.Cl` (racemic): the inhibitory constant (Ki) in [1] is reported as 542.3 nM. Further, the pKi in series [1] is 6.27. The Activity was 270 min⁻¹ in series [2]; 260 min⁻¹ in [3]; 263 min⁻¹ in [4]; 66 ms in series [5]; 59 ms in series [6]; 59 ms in [7]. The Activity is reported as 109 ms in series [8]; 79 ms in [9]; 74 ms in [10]; 23 ms in series [11]; 20 ms in series [12]; 18 ms in series [13]. For the same molecule, the Activity entry is listed as “Toxic” in series [17], “Toxic” in series [18], “Non-toxic” in [19] and “Non-toxic” in series [20].

`COC(=O)CN1C(=O)N(CC(O)CN2CCN(c3ccccc3F)CC2)C(c2ccccc2)(c2ccccc2)C1=O.Cl` (racemic) yielded a Ki in series [1] of 3300 nM. The molecule also returned a pKi in series [1] of 5.48. In addition, the Activity in [2] was found to be 284 min⁻¹; in [3], 256 min⁻¹; in [4] it was 281 min⁻¹; in series [5], 66 ms; in series [6], 61 ms; in series [7], 58 ms. For the same molecule, the Activity in series [8] came out at 86 ms; in series [9], 82 ms; in series [10] it was 71 ms; in [11] it was 17 ms; in series [12], 17 ms; in series [13], 15 ms. In addition, the Activity entry was “Toxic” in series [17], “Toxic” in series [18], “Non-toxic” in [19] and “Non-toxic” in series [20].
